Screens: PubChem BioAssay, The Scripps Research Institute Molecular Screening Center
NPY-Y1 PAM-ag: NPY-Y1 receptor potentiators or agonists, primary screen, cell-based; Neuropeptide Y receptor type 1 (Homo sapiens), P25929; NPY-Y1 expressing cells, potentiator/agonist activation; activation, % at 3.6 µM; actives 0.37% (n = 220,000); in the data active means activation above about 33%, passing the limit was not always enough;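 further: cells stimulated with NPY at EC10 then isoproterenol at EC100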
NPY-Y2 PAM-ag: NPY-Y2 potentiators or agonists, primary screen, cell-based | AID 1359, 2008 | actives 0.45% (n = 220,000) | activation, % at 3.6 µM | cells expressing NPY-Y2, potentiator/agonist read-out; in the data active means activation above about 27%;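 further: cells stimulated with NPY near EC25 plus isoproterenol at EC100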
Target sequence (P49146 whole entry, looked up): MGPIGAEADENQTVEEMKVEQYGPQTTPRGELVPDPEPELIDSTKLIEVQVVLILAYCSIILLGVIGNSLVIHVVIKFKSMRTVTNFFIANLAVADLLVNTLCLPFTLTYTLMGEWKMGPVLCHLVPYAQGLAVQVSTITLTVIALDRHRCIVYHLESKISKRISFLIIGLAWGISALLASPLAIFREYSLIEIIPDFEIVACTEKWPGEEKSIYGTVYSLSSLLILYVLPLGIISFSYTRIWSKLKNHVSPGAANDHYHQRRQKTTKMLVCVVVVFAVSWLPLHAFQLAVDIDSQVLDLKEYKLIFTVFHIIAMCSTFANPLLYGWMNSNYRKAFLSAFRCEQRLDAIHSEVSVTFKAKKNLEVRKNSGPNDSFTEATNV
NPY Y2 blocker: NPY-Y2 receptor antagonists, primary screen, cell-based; AID 793, 2007; NPY-Y2 expressing cells, antagonist mode; inhibition, % at 2.7 µM; Neuropeptide Y receptor type 2 (Homo sapiens), P49146; actives 0.99% (n = 140,000)
NPY-Y1 antag: NPY-Y1 receptor antagonists, primary screen, cell-based. Neuropeptide Y receptor type 1 (Homo sapiens), P25929. HEK293-CNG Y1 cells, membrane potential fluorescence; NPY at EC95, then isoproterenol. inhibition, % at 3.6 µM. AID 1040, 2008. actives 1% (n = 200,000);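 active means inhibition above the campaign mean inhibition of all tested compounds plus 3 SD, cut at about 20% in these data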
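Assay system: HEK293 cells with Y1 receptor plus CNG channel | Probe or stimulus: NPY (25 nM), isoproterenol (1 µM), Ro 20-1724 (25 µM) | Timing: Compound incubation 1 h at room temperature, readout 45 min post-stimulation | Measured by: Membrane-potential fluorescent dye readout | Benchmarks: High control isoproterenol alone, low control NPY with isoproterenol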
NPY1 antag conf: NPY-Y1 receptor antagonists, retest of hits, confirmation, HEK293-CNG cells, membrane potential fluorescence, triplicate; shares compounds with NPY-Y1 antag; cAMP; NPY challenge against isoproterenol-raised cAMP; inhibition, % at 3.6 µM; actives 21% (n = 1,200); in the data active means inhibition above about 20%
NPY-Y2 antag ct: NPY-Y2 receptor antagonists, selectivity check, confirmation, counter-screen for NPY-Y1 antagonist project, HEK293-CNG cells, membrane potential fluorescence, triplicate | shares compounds with NPY-Y1 antag | antagonism; cells given NPY, then isoproterenol | inhibition, % at 3.6 µM | actives 28% (n = 1,200) | AID 1255, 2008
Numbers stand for hits; n = inactive; x = no result given. Most compounds without a hit are left out; they make up all but 1.8% or so of the library. Unless noted, no stated cut-off is given here; in the data, active means inhibition above about 17%; inactive means the rest.

SMILES	NPY-Y1 PAM-ag	NPY-Y2 PAM-ag	NPY Y2 blocker	NPY-Y1 antag	NPY1 antag conf	NPY-Y2 antag ct
O=C(c1cc(-c2cccs2)on1)N1CCN(c2ccc(F)cc2)CC1	n	n	n	n	x	x
Cn1cc(C(=O)N/N=C/C2=C(N3CCOCC3)C(=C\c3ccccc3)/CC2)ccc1=O	n	n	n	n	x	x
CCCCOC(=O)c1ccc(NC(=O)c2c(Cl)ccc(Cl)c2OC)cc1	n	n	n	24	n	n
O=C(c1cc(COc2ccc(F)cc2Cl)on1)N1CCc2ccccc2C1	n	n	x	31	n	n
CCN1N=C(C)C=C(c2ccccc2)n2c1nc1ccccc12	n	n	x	x	x	x
Cc1ccc(S(=O)(=O)N(CC(=O)NCCC2=CCCCC2)Cc2ccccc2)cc1	n	n	n	21	n	n
Cc1oc2cc(O)ccc2c(=O)c1Oc1ccccc1	n	n	n	n	x	x
CCOc1ccc(C(C)=O)cc1CSc1nnc(-c2cccs2)n1CC1CCCO1 (stereo not given)	n	n	n	27	n	n
C(=C\c1ccccc1)/CN1CCN(c2ncnc3c2oc2ccccc23)CC1	n	n	n	26	n	n
Cn1c(=O)cc(SCC(=O)NCCCN2CCN(c3ccccc3F)CC2)c2ccccc21	n	n	n	21	n	n
O=C(c1ccccc1)c1ccc(OCC(O)CN2CCN(Cc3ccccc3)CC2)cc1 (stereo not given)	n	n	n	n	x	x
Cc1cc(C)n2c(nc3ccccc32)c1C(=O)NCc1ccccc1	n	n	x	n	x	x
CCCCCCCC1CC(/C(C)=N/NC(N)=O)OC1=O (stereo not given)	n	n	n	n	x	x
CC1CN(C(=O)c2ccc(COc3ccccc3Br)o2)CC(C)O1 (stereo not given)	n	n	x	n	x	x
COc1ccc(Oc2c(-c3ccc(O)cc3O)n[nH]c2C)cc1	n	n	n	83	35	n
CC1CC1C(=O)Nc1nc(-c2ccc(Cl)s2)cs1 (stereo not given)	n	n	x	25	n	n
CC(C)c1cc(C(=O)O)c2cnn(C(C)C)c2n1	n	n	x	x	x	x
CCOC(=O)c1c(NC(=O)C(F)(OC)C(F)(F)F)sc(C(=O)N2CCCCC2)c1C (stereo not given)	n	n	n	22	n	n
CC12COC3(C(=O)Nc4ccc5ccccc5c4)CC1CCC32C (stereo not given)	n	n	x	23	n	24
COCCCNc1nc(SCc2ccccc2)nc2sc3c(c12)CCC3	n	n	n	21	30	46
O=C(N/N=C/c1ccccc1OC(=O)c1ccc2c(c1)OCO2)c1cccc(F)c1	n	n	n	21	n	n
S=c1[nH]nc(-c2ccc3ccccc3n2)o1	n	n	n	20	n	n
COc1ccc(Nc2ccnc3ccccc23)cc1	n	n	n	n	x	x
Cc1ccc(C2=Nc3ccccc3SC(c3cccc([N+](=O)[O-])c3)C2)cc1 (stereo not given)	n	n	x	x	x	x
COc1ccc(C(c2nnnn2Cc2ccccc2)N2CCN(C(=O)c3ccco3)CC2)cc1 (stereo not given)	n	n	n	n	x	x
SMILES	NPY-Y1 PAM-ag	NPY-Y2 PAM-ag	NPY Y2 blocker	NPY-Y1 antag	NPY1 antag conf	NPY-Y2 antag ct
Cc1cc2cc(C)c(NCCNC(=O)c3ccccc3F)nc2cc1C	n	n	x	31.9	n	29.4
COc1ccc(CSc2n[nH]c(C)n2)cc1Br	n	n	n	n	x	x
COc1cc2c(cc1OC)C(c1cccs1)N(C(=S)NC(C)C)CC2 (stereo not given)	n	n	x	30	n	n
Cc1ccc(F)cc1CNC(=O)c1cc(COc2ccc3ncccc3c2)on1	n	n	x	n	x	x
CCOC(=O)c1c(NC(=O)Cc2cccs2)sc(C)c1C	n	n	n	21	n	n
Cc1ccc(C(C)C)c(OCc2nn(CC(=O)c3ccc(OC(F)F)cc3)c3[n+]2CCCCC3)c1	n	n	x	31	n	n
COc1ccc(-n2c(-c3cc(-c4ccccc4)sc3N)n[nH]c2=S)cc1	n	n	x	x	x	x
Cc1ccc(NC(=S)NNC(=O)c2ccc(N3CCOCC3)c([N+](=O)[O-])c2)cc1C	n	n	n	n	x	x
COC(/C=C/Nc1ccc(OC)cc1)=C(C#N)C#N	n	n	n	40	n	n
O=C(CCCCN1CCCCC1)c1ccc2c(c1)Cc1ccccc1-2	n	n	x	24	n	n
COc1ccc(-c2nnc(SCc3ccccc3F)o2)cc1	n	n	n	22	n	n
O=C1N(Cc2cccc(Cl)c2)C[C@@H]2C[C@@H](c3cccn3-c3nccs3)N3CCC[C@@]123	n	n	x	26	n	n
CN1CCN(NC(=O)c2cccc(Br)c2)CC1	n	n	n	n	x	x
COc1cccc(OCC(=O)Nc2ccccc2-c2ccccc2)c1	n	n	x	24.4	n	n
O=C1CN(C(=O)COC(=O)c2cc(S(=O)(=O)N3CCOCC3)ccc2Cl)c2ccccc2N1	n	n	x	x	x	x
Cc1cn2c(nc1=O)OC1CC2OC1CO (stereo not given)	n	n	x	x	x	x
CCOC(=O)C1(CC2CCCCO2)CCN(C2CCSCC2)CC1 (stereo not given)	n	n	x	34	n	n
O=C(NC(=S)NNS(=O)(=O)c1ccc(Cl)cc1)c1cccnc1	n	n	x	n	x	x
CCOc1ccc(S(=O)(=O)Nc2cc(OC)ccc2OC)cc1	n	n	n	27	n	n
CCCc1nc(NC(=O)c2ccccc2)nc(NC(=O)c2ccccc2)n1	n	n	x	x	x	x
COc1ccc(C(=O)Cn2nc(CNc3ccc(Br)cc3)[n+]3c2CCCCC3)cc1	n	n	x	n	x	x
CCOC(=O)c1c(NC(=O)CSc2nnc(C)s2)sc2c1CCC(CC)C2 (stereo not given)	n	n	n	34	n	18
CCN(Cc1ccccc1)C(=O)c1nn(-c2ccc(OC)cc2)c(=O)c2c1c1ccccc1n2C	n	n	x	38	43	24
COCCCn1c(SCc2nnc(-c3ccc(OC)c(OC)c3)o2)nc2ccccc2c1=O	n	n	n	n	x	x
CC(=O)c1sc(NC(=O)C=C(C)C)nc1C	n	n	n	n	x	x
CC(=O)Nc1ccc(OC(F)(F)C(F)F)c(NC(C)=O)c1	n	n	n	n	x	x
O=C(Nc1ccc(S(=O)(=O)Nc2ncccn2)cc1)C1=NN(c2ccccc2)C(=O)CC1	n	n	x	x	x	x
COc1ccc(-c2onc(C)c2-c2cnn(-c3ccccc3)c2)c(O)c1C	n	n	x	31.2	n	n
O=C(O)CC/C(=C\c1ccc(N2CCOCC2)c([N+](=O)[O-])c1)c1nc2ccccc2s1	n	n	x	41	54	79
